APOBEC3G inh – APOBEC3G (human) deaminase inhibition; Q9HC16; recombinant A3G, ssDNA deamination FAM/TAMRA fluorescence; inhibition, % at 20 µM; actives 0.28% (n = 330,000); AID 493012;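 active means inhibition of at least 40% at 20 µM, with no more than 30% in the related APOBEC3A deaminase screen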
APOBEC3A inh – blocks human APOBEC3A ssDNA deamination; P31941; recombinant A3A, FAM/TAMRA ssDNA deamination fluorescence; inhibition, % at 20 µM; actives 0.41% (n = 330,000); AID 493011;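 active means at least 40% inhibition at 20 µM here, with at most 30% in a related deaminase screen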
ABHD5-PLIN5 inh – inhibitors of human ABHD5-perilipin-5 interaction | inhibition, % at 4 µM | Q00G26+Q8WTS1 | Split G. princeps luciferase complementation, luminescence, 4 h | AID 602281 | actives 0.78% (n = 360,000);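 active means inhibition above the mean inhibition across every tested compound plus 3 SD, cut at about 22% in these data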
Target sequence (Q00G26 whole entry, looked up): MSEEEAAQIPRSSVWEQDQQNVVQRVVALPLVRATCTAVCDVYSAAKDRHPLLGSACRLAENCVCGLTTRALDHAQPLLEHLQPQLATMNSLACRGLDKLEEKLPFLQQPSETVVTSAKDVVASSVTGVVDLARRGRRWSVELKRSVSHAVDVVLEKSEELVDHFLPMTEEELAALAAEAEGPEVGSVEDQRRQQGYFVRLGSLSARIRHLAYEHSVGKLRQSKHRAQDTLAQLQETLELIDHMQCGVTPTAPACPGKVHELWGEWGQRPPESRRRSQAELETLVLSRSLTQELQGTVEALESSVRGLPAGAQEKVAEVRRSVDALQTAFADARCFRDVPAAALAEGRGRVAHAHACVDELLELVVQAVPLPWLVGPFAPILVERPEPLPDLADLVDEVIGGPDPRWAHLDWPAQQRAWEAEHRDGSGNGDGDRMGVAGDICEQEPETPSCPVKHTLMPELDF
Target sequence (Q8WTS1 whole entry, looked up): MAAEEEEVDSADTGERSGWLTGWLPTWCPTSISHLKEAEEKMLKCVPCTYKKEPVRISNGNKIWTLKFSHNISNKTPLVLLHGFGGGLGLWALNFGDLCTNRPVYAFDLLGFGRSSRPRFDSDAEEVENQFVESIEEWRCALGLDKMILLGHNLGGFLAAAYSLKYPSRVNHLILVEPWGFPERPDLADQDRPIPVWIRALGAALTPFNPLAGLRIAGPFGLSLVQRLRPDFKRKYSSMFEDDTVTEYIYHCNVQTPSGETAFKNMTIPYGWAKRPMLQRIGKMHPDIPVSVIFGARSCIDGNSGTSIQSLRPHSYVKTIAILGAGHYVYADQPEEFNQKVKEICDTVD
core dimer inh – HCV core protein dimerization inhibition | TR-FRET GST/Flag-core106 dimerization, 1536-well | inhibition, % at 5 µM | actives 0.33% (n = 300,000) | AID 1899;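 active means inhibition above the mean of all tested compounds plus 3 SD, set per screening campaign, cut at about 45% in these data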
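assay system = GST-tagged and Flag-tagged HCV core protein residues 1-106 | controls = unlabelled core106 and no-GST-core106 wells | incubation = compound-protein-antibody incubation 4 h at 22.5 °C | probe or stimulus = Eu donor and XL665 acceptor anti-tag antibodies | read-out = % inhibition based on acceptor/donor emission ratio | signal = TR-FRET 671 and 617 nm emission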
HCV NS3 hel inh – inhibitors of Hepatitis C virus NS3 helicase. NS3 helicase DNA unwinding, Cy5 molecular beacon fluorescence. inhibition, % at 10.9 µM. actives 0.56% (n = 290,000). AID 1800;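 active means inhibition above the mean of all tested compounds plus 3 SD, set per campaign, cut at about 35% in these data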
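Measured by: Cy5 fluorescence, 0 and 60 min reads / Assay system: NS3 helicase fragment of HCV / Control set: low DMSO, high thioflavine S at 110 µM / Times: 1 h reaction at 25 °C, ATP-initiated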
PRMT1 FP inh – inhibitors of human PRMT1 | Q99873 | recombinant PRMT1, activity-based probe fluorescence polarization | inhibition, % at 2.79 µM | actives 1.3% (n = 370,000) | AID 652257;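 active means inhibition above about 21% made by adding two undisclosed values, limit read from the data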
PRMT1 confirm – confirmation of human PRMT1 inhibitors; shares compounds with PRMT1 FP inh; recombinant His-PRMT1, activity-based probe fluorescence polarization; inhibition, % at 2.79 µM; actives 42% (n = 3,300);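 active means mean inhibition across replicates above the hit cutoff derived for the earlier primary screen, cut at about 22% in these data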
Each line names hits and unclear results; the compound was inactive in the other large screens (follow-up assays come after a bar, where shown). The list is not random: actives were taken first. Their share in the collection is about 2.9%.

CC[C@]1(C(=O)OC)[C@H]2C(=O)N(Cc3ccccc3)C(=O)[C@H]2[C@H]2CN=C(SCC(=O)c3ccccc3)N21	PRMT1 FP inh 53.9 (no result: core dimer inh, HCV NS3 hel inh) | PRMT1 confirm 58.2
Cc1ccc(OCc2nnc(SCC(=O)Nc3ncc(C)s3)o2)cc1	PRMT1 FP inh 30 | PRMT1 confirm inactive
Cc1cc(O)ccc1Nc1nc(-c2sc(N)nc2C)cs1	PRMT1 FP inh 34 | PRMT1 confirm inactive
Cc1ccc(NC(=O)CSc2ccc(-c3cccnc3)nn2)c(C)c1	PRMT1 FP inh 51 | PRMT1 confirm inactive
C=CCn1c(Cc2ccccc2)n[nH]c1=S	none
CCOC(=O)[C@]12CCC=C1N(Cc1ccc(Cl)cc1Cl)C(=O)[C@H](CC(=O)N1CCOCC1)C2	none (no result: APOBEC3G inh, APOBEC3A inh, core dimer inh, HCV NS3 hel inh)
O=c1[nH][nH]c2c1[C@H](CCc1cccc(Cl)c1)O[C@H](C1CCCC1)C2	none (no result: APOBEC3G inh, APOBEC3A inh, core dimer inh, HCV NS3 hel inh)
COc1ccc(-n2cccc2/C=C2\C(=N)N3N=C(C(C)C)SC3=NC2=O)cc1	none
CSc1nc(N(CCO)CCO)c2sc3nc(-c4ccco4)c4c(c3c2n1)CCC4	ABHD5-PLIN5 inh 22.1, PRMT1 FP inh 37.2 (no result: APOBEC3G inh, APOBEC3A inh, core dimer inh) | PRMT1 confirm 38.7
S=c1nccc(-c2ccc(Cl)cc2)[nH]1	PRMT1 FP inh 26 | PRMT1 confirm 27
COc1ccc(NC(=O)C(c2ccc(C#N)cc2)n2c(=O)c(-c3cc4ccccc4[nH]3)nc3ccccc32)cc1 (centres undefined)	none (no result: APOBEC3G inh, APOBEC3A inh, core dimer inh, HCV NS3 hel inh)
S=c1[nH]nc(-c2ccco2)n1/N=C/c1cccc(Cl)c1	none
Cc1csc(NC(=O)CN(C)S(=O)(=O)c2cccc3cccnc23)n1	none
CC(C)c1ccc(/C=N/n2c(-c3ccccc3)n[nH]c2=S)cc1	PRMT1 FP inh 51.0 | PRMT1 confirm 21.3
COc1cc(OC)cc(C(=O)N[C@H](C(=O)OCC(=O)Nc2cccnc2Cl)C(C)C)c1	none (no result: core dimer inh, HCV NS3 hel inh)
CC1=CC(C)(C)NC(=S)N1c1cccc2cc(S(=O)(=O)O)ccc12	PRMT1 FP inh 38.6 | PRMT1 confirm 44.8
CCCCCCSc1ccc([C@@H]2[C@@H]3C(=O)N(C)C(=O)[C@@H]3[C@]3(C(=O)OC)CCCCN23)cc1	none (no result: core dimer inh, HCV NS3 hel inh)
O=C(O)/C=C/C(=O)Nc1cccc2c1-c1ccccc1C2=O	PRMT1 FP inh 67.1 (no result: APOBEC3G inh, APOBEC3A inh, core dimer inh, HCV NS3 hel inh) | PRMT1 confirm inactive
O=C(OC1CCOC1=O)c1ccc2ncsc2c1 (centres undefined)	PRMT1 FP inh 39 | PRMT1 confirm inactive
O=C(NCc1cccs1)[C@@H]1CSC2c3ccccc3C(=O)N21 (some centres undefined)	PRMT1 FP inh 25.7 | PRMT1 confirm 34.2
C1CSC2(N1)C1CC3CC2CC(C1)C31NCCS1 (centres undefined)	PRMT1 FP inh 62.6 | PRMT1 confirm 45.4
CCC(C)c1ccccc1N1CC(C(=O)NCCCn2nc(C)cc2C)CC1=O (centres undefined)	none (no result: core dimer inh, HCV NS3 hel inh)
Cc1ccc(SC2CC(=O)N(c3ccc4c(c3)OCCO4)C2=O)cc1 (centres undefined)	PRMT1 FP inh 35.9 | PRMT1 confirm 25.6
Cc1cc2nc3c(=O)[nH]c(=O)[nH]c3nc2c([N+](=O)[O-])c1N	PRMT1 FP inh 79 (no result: APOBEC3G inh, APOBEC3A inh, core dimer inh) | PRMT1 confirm 112
COc1cc2c3c(c1OC)C(=O)CC3CCCC2 (centres undefined)	none (no result: APOBEC3G inh, APOBEC3A inh, core dimer inh, HCV NS3 hel inh)
Cc1ccc(C)c(NC(=O)CSc2sc3c(O)cc(=O)[nH]c3c2C#N)c1	PRMT1 FP inh 55.2 | PRMT1 confirm inactive
CCN(CC)S(=O)(=O)c1cccc(-c2n[nH]c(=S)n2/N=C/c2ccc(OC)cc2)c1	PRMT1 FP inh 59.4 | PRMT1 confirm 30.2
CCN(CC)S(=O)(=O)c1cccc(-c2n[nH]c(=S)n2/N=C/c2ccc(Br)cc2)c1	PRMT1 FP inh 45.9 | PRMT1 confirm 32.6
Cc1cc(-c2n[nH]c(=S)n2/N=C/C(Cl)=C/c2ccccc2)n[nH]1	PRMT1 FP inh 25.9 | PRMT1 confirm inactive
Cc1cc(C)n(-c2nc3ccccc3c(=O)n2OCC#N)n1	none (no result: core dimer inh)
